Here are results for 30 compounds from ChEMBL document CHEMBL1128419, “Orally active beta-lactam inhibitors of human leukocyte elastase. 3. Stereospecific synthesis and structure-activity relationships for 3,3-dialkylazetidin-2-ones” (J Med Chem, 1995).

SMILES strings stand for the structures.

Assay [1] concerns the target T1, Neutrophil elastase (Homo sapiens) (UniProt P08246).
T1 sequence (whole entry): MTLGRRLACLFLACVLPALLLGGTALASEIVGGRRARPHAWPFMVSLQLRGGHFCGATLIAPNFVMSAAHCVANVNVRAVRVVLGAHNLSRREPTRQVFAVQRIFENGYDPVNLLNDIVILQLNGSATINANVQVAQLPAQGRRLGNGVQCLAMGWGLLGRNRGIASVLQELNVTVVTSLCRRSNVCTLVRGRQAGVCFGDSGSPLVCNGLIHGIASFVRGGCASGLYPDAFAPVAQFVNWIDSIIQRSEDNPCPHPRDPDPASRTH
Put plainly: In vitro inhibition of human leukocyte elastase (HLE), and the Kobs[I] is the second-order rate constant for the time dependent inactivation of HLE by the compound.

In assay [2] the test system is Cricetinae gen. sp. Put plainly: Oral effective dose required to inhibit HLE-induced lung hemorrhage in hamster. It counts as functional, Cricetulus griseus. The procedure, abridged:
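Oral doses of 30, 10, 3, 1 (and 0.3) mg/kg as Methocel suspension given 30 min before intratracheal instillation of 50 units HLE/animal in hamsters; lungs lavaged 3 h later, hemoglobin read at 414 nm; % inhibition versus vehicle used to fit a dose-response curve for ED50.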

Assay [3] deals with T1, Neutrophil elastase (Homo sapiens). Put plainly: Compound at an peroral dose of 30 mpk was tested for the inhibition of HLE-induced lung hemorrhage in hamsters. In kind it is functional. The gist of the method: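 Hamster lung hemorrhage screen: 30 mg/kg given orally as Methocel suspension 30 min before intratracheal instillation of 50 units HLE/animal; sacrifice at 3 h, saline lung lavage, hemoglobin measured at 414 nm; % inhibition versus vehicle-treated animals, averaged over three animals per dose and time.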

Assay [4] concerns Cricetinae gen. sp. The assay can be described thus: Compound at an peroral dose of 100 mpk was tested for the inhibition of HLE-induced lung hemorrhage in hamsters. In kind it is functional, Cricetulus griseus. The following applies: po.
The target in the next assay is T2, Neutrophil elastase (Homo sapiens, UniProt P08246).
T2 sequence (P08246 whole entry): T1 sequence (whole entry)
Put plainly: In vitro human leukocyte elastase (HLE) inhibition, and the Kobs[I] is the second-order rate constant for the time dependent inactivation of HLE by the compound.

What is called ED50 is the dose at which the effect has come halfway, by size or by number of responders. High values mean a need for a large dose, low ones an effect at a small dose. In general, inhibition refers to how much of the control response was suppressed. As usually defined, the inhibition in vivo is how much of the control response was suppressed. Read a low inhibition in vivo as a response near the control.

In turn, `CCC[C@@H](NC(=O)N1C(=O)[C@](C)(CC)[C@@H]1Oc1ccc(C(=O)O)cc1)c1ccccc1` had a K obs / 1 in assay [1] of 152000 M⁻¹ s⁻¹. The compound also registered a median effective dose (ED50) in the assay with Cricetinae gen. sp. [2] of 1.5 mg/kg. Further, the inhibition in assay [3] came out at 94%. `CCCC1(CCC)C(=O)N(C(=O)NCc2ccccc2)C1Oc1ccc(C(=O)O)cc1` (stereo not drawn) showed a K obs / 1 in assay [1] of 2500 M⁻¹ s⁻¹. In assay [3], the inhibition is 56%. In assay [1], `CC[C@]1(Cc2ccccc2)C(=O)N(C(=O)NCc2ccccc2)[C@H]1Oc1ccc(C(=O)O)cc1` had a K obs / 1 of 90 M⁻¹ s⁻¹. As for `CCC(C)[C@]1(CC)C(=O)N(C(=O)NCc2ccccc2)[C@H]1Oc1ccc(C(=O)O)cc1` (stereo partly drawn), the K obs / 1 in assay [1] worked out at 1200 M⁻¹ s⁻¹. Besides, in assay [3], the inhibition turned out to be 23%.

Compound `C[C@]1(Oc2ccc(C(=O)O)cc2)N(C(=O)NCc2ccccc2)C(=O)C12CCCC2` displayed a K obs / 1 in assay [1] of 1900 M⁻¹ s⁻¹. Also, the inhibition in assay [3] came out at 8%.

With `CC[C@@H](NC(=O)N1C(=O)[C@](C)(CC)[C@@H]1Oc1ccc(C(=O)O)cc1)c1ccccc1`, the K obs / 1 in assay [1] is 91000 M⁻¹ s⁻¹. The median effective dose (ED50) with Cricetinae gen. sp. [2] amounted to 3.7 mg/kg. This compound had an inhibition in assay [3] of 98%. In assay [1], `C=CC[C@]1(CC)C(=O)N(C(=O)NCc2ccccc2)[C@H]1Oc1ccc(C(=O)O)cc1` came in with a K obs / 1 of 2800 M⁻¹ s⁻¹. For the same compound, in assay [3], the inhibition was 56%.

As to `CC[C@@]1(C)C(=O)N(C(=O)NCc2ccccc2)[C@@H]1Oc1ccc(C(=O)O)cc1`, the K obs / 1 in assay [1] is 220 M⁻¹ s⁻¹. As to `CCC[C@@]1(CC)C(=O)N(C(=O)NCc2ccccc2)[C@H]1Oc1ccc(C(=O)O)cc1`, the K obs / 1 in assay [1] came out at 3300 M⁻¹ s⁻¹. The compound also came in with an inhibition in assay [3] of 52%. As to `CC[C@@]1(C)C(=O)N(C(=O)N[C@@H](C)c2ccccc2)[C@H]1Oc1ccc(C(=O)O)cc1`, the K obs / 1 in assay [1] came to 4800 M⁻¹ s⁻¹. The inhibition in assay [3] was determined as 13%. Compound `CCCC1(CC)C(=O)N(C(=O)NCc2ccccc2)C1Oc1ccc(C(=O)O)cc1` (stereo not drawn) registered a K obs / 1 in assay [1] of 5200 M⁻¹ s⁻¹. The compound further registered an inhibition in assay [3] of 78%. In the same order, the values of `CCC1(CC)C(=O)N(C(=O)NCc2ccccc2)[C@]1(C)Oc1ccc(C(=O)O)cc1` are 1500 M⁻¹ s⁻¹ and 59%.

In the case of `CCC[C@]1(CC)C(=O)N(C(=O)N[C@H](C)c2ccccc2)[C@H]1Oc1ccc(C(=O)O)cc1`, the K obs / 1 in assay [1] was 4500 M⁻¹ s⁻¹. The inhibition in assay [3] worked out at 61%. For `CC[C@H](NC(=O)N1C(=O)[C@](C)(CC)[C@@H]1Oc1ccc(C(=O)O)cc1)c1ccccc1`, in that order: 4700 M⁻¹ s⁻¹ and 22%. As to `CC[C@@]1(Cc2ccccc2)C(=O)N(C(=O)NCc2ccccc2)[C@H]1Oc1ccc(C(=O)O)cc1`, the K obs / 1 in assay [1] was determined as 84 M⁻¹ s⁻¹. Same read-out and setting: with `CC[C@]1(C)C(=O)N(C(=O)NCc2ccccc2)[C@H]1Oc1ccc(C(=O)O)cc1` the figure was 160 M⁻¹ s⁻¹. For the compound `CC[C@@]1(C)C(=O)N(C(=O)N[C@H](C)c2ccccc2)[C@H]1Oc1ccc(C(=O)O)cc1`, the K obs / 1 in assay [1] amounted to 15200 M⁻¹ s⁻¹. In assay [3], this compound returned an inhibition of 82%. The compound `CC[C@@]1(COC)C(=O)N(C(=O)NCc2ccccc2)[C@H]1Oc1ccc(C(=O)O)cc1` yielded a K obs / 1 in assay [1] of 1900 M⁻¹ s⁻¹. Besides, the inhibition in assay [3] is 46%.

Consider `CC[C@@]1(C)C(=O)N(C(=O)NCc2ccccc2)[C@H]1Oc1ccc(C(=O)O)cc1`, for which, in assay [1], the K obs / 1 was determined as 2000 M⁻¹ s⁻¹. This compound gave an inhibition in assay [3] of 70%. On to `CCCC[C@]1(CC)C(=O)N(C(=O)NCc2ccccc2)[C@H]1Oc1ccc(C(=O)O)cc1`, for which, in assay [1], the K obs / 1 came to 4400 M⁻¹ s⁻¹. In assay [3], this compound yielded an inhibition of 36%. Turning to `CC[C@@]1(C(C)C)C(=O)N(C(=O)NCc2ccccc2)[C@H]1Oc1ccc(C(=O)O)cc1`, the K obs / 1 in assay [1] came out at 10 M⁻¹ s⁻¹. In addition, the inhibition in assay [3] was found to be 13%.

Compound `CC(C)[C@@]1(C)C(=O)N(C(=O)NCc2ccccc2)[C@H]1Oc1ccc(C(=O)O)cc1` registered a K obs / 1 in assay [1] of 21 M⁻¹ s⁻¹. With `CCC[C@]1(CC)C(=O)N(C(=O)N[C@H](CC)c2ccccc2)[C@H]1Oc1ccc(C(=O)O)cc1`, the K obs / 1 in assay [1] stood at 35500 M⁻¹ s⁻¹. The compound also displayed an inhibition in assay [3] of 52%. Regarding `CCC[C@@]1(C)C(=O)N(C(=O)NCc2ccccc2)[C@H]1Oc1ccc(C(=O)O)cc1`, in assay [1], the K obs / 1 was found to be 1900 M⁻¹ s⁻¹. Further, in the assay with Cricetinae gen. sp. [4], the inhibition in vivo at 100 mg/kg was found to be 49%. Regarding `CCC[C@@H](NC(=O)N1C(=O)[C@@](CC)(CCC)[C@@H]1Oc1ccc(C(=O)O)cc1)c1ccccc1`, the K obs / 1 in assay [1] is 60000 M⁻¹ s⁻¹. The compound further returned an inhibition in assay [3] of 53%. With `CC[C@]1(C)C(=O)N(C(=O)NCc2ccccc2)[C@@H]1Oc1ccc(C(=O)O)cc1`, in assay [1], the K obs / 1 was determined as 200 M⁻¹ s⁻¹. In assay [1], `CC1(C)C(=O)N(C(=O)NCc2ccccc2)C1Oc1ccc(C(=O)O)cc1` (stereo not drawn) returned a K obs / 1 of 280 M⁻¹ s⁻¹. Still for that read-out and setting: with `CC[C@@]1(C)C(=O)N(C(=O)N[C@H](C)c2ccccc2)[C@@H]1Oc1ccc(C(=O)O)cc1` the figure was 400 M⁻¹ s⁻¹.

On to `CCC[C@@]1(C)C(=O)N(C(=O)NCc2ccccc2)[C@@H]1Oc1ccc(C(=O)O)cc1`, for which the Ki at Neutrophil elastase was found to be 51 µM.

`C=CC[C@@]1(CC)C(=O)N(C(=O)NCc2ccccc2)[C@H]1Oc1ccc(C(=O)O)cc1` yielded a K obs / 1 in assay [1] of 2000 M⁻¹ s⁻¹. Besides, the inhibition in assay [3] was determined as 51%.
